Assay outcomes (PubChem BioAssay)
GalR3 antagonist = GalR3 antagonists in HEK293 cells, primary screen, cell-based, fluorescence readout | Galanin receptor type 3 (Homo sapiens), O60755 | HEK293 GalR3-CNG cAMP membrane potential fluorescence; galR3 body fused to GalR1 C-terminus | inhibition, % at 3 µM | 0.44% of 360,000 active | AID 651719, 2012;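 active means inhibition above the screen-wide average plus 3 SD, cut at about 13% in these data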;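 further: forskolin and galanin both at EC90 stimulate the cells; cAMP rise reported by CNG channel membrane potential dye signal; 0% = forskolin plus galanin with DMSO and 100% = forskolin alone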
Target sequence (O60755 1-299 limits assumed): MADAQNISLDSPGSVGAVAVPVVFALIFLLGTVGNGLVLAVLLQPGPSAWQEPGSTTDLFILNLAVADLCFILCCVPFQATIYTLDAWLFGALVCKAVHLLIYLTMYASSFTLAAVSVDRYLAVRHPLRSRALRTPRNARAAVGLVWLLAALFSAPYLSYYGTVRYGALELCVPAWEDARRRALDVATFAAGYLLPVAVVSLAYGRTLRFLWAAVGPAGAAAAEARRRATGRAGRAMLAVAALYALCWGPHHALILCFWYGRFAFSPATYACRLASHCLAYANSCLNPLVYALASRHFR
NR2E3 ag-1 = NR2E3 agonists in two-hybrid cells, primary screen, cell-based, luminescence, CHO-S, Gal4-NCOR/VP16-NR2E3; luciferase; inhibition of corepressor binding, % at 3.98 µM; 0.35% of 360,000 active; AID 602229, 2012;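 active means inhibition above the mean of all tested compounds plus 3 SD, cut at about 70% in these data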;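 further: 0% = DMSO with NR2E3 transfected cells and 100% = cells lacking NR2E3 construct; higher means lower luciferase signal from less NR2E3 corepressor binding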
NR2E3 ag-2 = inhibitors of NR2E3-RetCOR corepressor binding, primary screen, NR2E3 agonist project, biochemical, TR-FRET, GST-NR2E3, biotin-RetCOR; Photoreceptor-specific nuclear receptor (Homo sapiens), Q9Y5X4; 1536-well; inhibition of corepressor binding, % at 4.78 µM; 0.12% of 320,000 active; AID 2300, 2010;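 active means percent inhibition above the cutoff of mean plus 3 SD of all tested compounds, set per screening campaign, cut at about 20% in these data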;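 further: 0% = DMSO wells and 100% = biotin wells as full block of FRET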
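System: GST-tagged NR2E3 plus biotinylated RetCOR corepressor; Buffer or medium: pH 7.5 Tris-based buffer; Probe or stimulus: RetCOR corepressor, biotinylated, 7 nM; Doses: compound at 4.8 µM, single dose; Schedule: 5 h incubation at 4 °C; Technique: time-resolved FRET; Evaluation: percent inhibition of TR-FRET ratio; Replication: one well per compound, singlicate testing.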
Jurkat NFkB inh = inhibitors of induced NF-kB luciferase reporter, primary screen, TCR NF-kB activation inhibitor project, cell-based, luminescence, uHTS. Jurkat, PMA/ionomycin-induced NF-kB luciferase reporter. inhibition, % at 4 µM. 0.53% of 330,000 active. AID 435003, 2010; in the data active means inhibition above about 50%
697 NFkB inh = inhibitors of PMA/ionomycin-induced NF-kB reporter, 697 cells, primary screen, B-cell NF-kB inhibitor project, cell-based, luminescence, uHTS | 697 B-cell NF-kB luciferase reporter, 16 h | inhibition, % at 4 µM | 0.33% of 330,000 active | AID 435022, 2010; in the data active means inhibition above about 35%
Gli-Sufu block = Gli-Sufu pathway antagonists, primary screen, luciferase luminescence, Sufu-KO-LIGHT cells, uHTS | Sufu-KO-LIGHT fibroblasts, Gli luciferase reporter luminescence | inhibition, % at 5 µM | 0.74% of 340,000 active | AID 588413, 2011;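 active means inhibition above about 55%, limit read from the data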;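 further: 0% = DMSO-treated cells and 100% = wells with medium but no cells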
Jurkat NFkB conf = PMA/ionomycin-induced NF-kB reporter inhibitors, Jurkat retest, confirmation, T-cell NF-kB inhibitor project, cell-based, luminescence, single concentration; Jurkat NF-kB luciferase, 16 h; inhibition, % at 4 µM; 27% of 2,700 active; shares compounds with Jurkat NFkB inh;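 active means inhibition reaching about 45% at 4 µM in either replicate, limit read from the data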;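 further: plate controls were PMA/ionomycin stimulated DMSO wells for no effect and unstimulated DMSO wells for full effect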
* marks the source's active call; other numbers are inactive results; / = no result shown. Compounds with a hit are over-represented: about 1.8% of the library has one in this group of screens.

SMILES	GalR3 antagonist	NR2E3 ag-1	NR2E3 ag-2	Jurkat NFkB inh	697 NFkB inh	Gli-Sufu block	Jurkat NFkB conf
CC1(C)CC2(OC2c2ccccc2)C(=O)c2ccccc21 (configuration not stated)	-5.8	8.0	/	/	/	/	/
COc1ccc(NS(=O)(=O)c2cc(NC(=O)c3sccc3C)ccc2N2CCOCC2)cc1	-4.0	-2.5	3.3	50.5*	-11.0	-4.1	2.1
C#CCNC(=O)C[C@H]1C[C@@]2(C(=O)OC)C(=C[C@H](C3CCCC3)O[C@@H]2C)N(Cc2ccccc2)C1=O	4.4	/	/	/	/	/	/
CC(C)(C)Nc1nc2cc([N+](=O)[O-])ccc2o1	-2.9	-23.5	-0.3	-28.0	4.7	31.1	/
CCCc1cc(C(=O)Nc2cc(C)ccc2O)no1	-5.7	-74.1	-2.3	92.2*	32.0	47.8	60.9*
Cc1ccsc1C(=O)N/N=C/c1ccc2c(c1)OCO2	-3.2	-163.0	3.2	-153.7	-196.4	-80.3	-70.5
COC(=O)c1cc(S(=O)(=O)N2CCN(c3ccc(F)cc3)CC2)c[nH]1	1.3	12.8	1.2	11.8	-11.1	-47.3	/
CC(=O)Nc1ccc(NC(=O)c2ccccc2-n2cnnn2)cc1	-4.3	-24.4	/	2.2	18.7	-0.5	/
O=C(c1c(Cl)nc2sccn12)N1CCN(c2cccc(Cl)c2)CC1	3.4	-68.0	-0.2	60.6*	-3.8	-1.6	47.4
COc1cccc(C(C(=O)NC2CCCC2)N(C(=O)c2ccco2)c2ccc(NC(C)=O)cc2)c1OC (configuration not stated)	-8.6	4.6	4.0	-20.4	1.8	-5.7	/
CCOc1ccc(-n2nc3cc(C)c(N)cc3n2)cc1	-8.1	-139.3	-1.0	-166.4	-157.1	-57.4	-9.8
N#CCCN(C(=O)COC(=O)CCc1c[nH]c2ccccc12)c1ccc(F)cc1	-2.3	-13.5	-1.3	7.3	-8.5	-13.3	/
COc1ccc(C(=O)/C=C2/C(=O)Nc3ccccc32)c(OC)c1	-10.6	-67.8	0.7	13.8	-2.1	-2.6	/
O=C1CC(c2ccccc2Br)c2cc3c(cc2N1)CCC3 (configuration not stated)	/	/	1.6	54.7*	-46.7	/	12.2
COc1ccc2c(Cn3cnc4cc([N+](=O)[O-])ccc4c3=O)cc(=O)oc2c1	/	-13.4	0.7	70.4*	15.2	-22.7	11.1
CC(C)CC1O[C@@H](C)[C@@H]2CN3CCc4c([nH]c5ccccc45)[C@@H]3C[C@@H]2N1C (some centres not stated)	-4.6	/	/	/	/	/	/
COc1cc(C2C(C#N)=C(N)Oc3cc(O)ccc32)cc(OC)c1OC (configuration not stated)	-9.3	8.5	2.7	53.3*	-18.5	25.7	9.8
COC(=O)c1ccc(CN2CCCC(C(=O)c3ccccc3OC)C2)cc1 (configuration not stated)	-3.8	-9.4	-0.8	-40.9	-50.2	23.6	/
Cc1cc(C)n2nc(SCC(=O)c3ccccc3)nc2n1	-0.3	-13.1	3.5	-10.6	-1.9	-10.9	/
NC(=O)Oc1cccc(OC(N)=O)c1	-7.0	-20.6	1.1	12.5	-5.9	2.7	/
CN(C)C=Nc1ccc([N+](=O)[O-])c2ccccc12	-3.7	-8.2	/	/	/	/	/
CC(=O)Nc1ccc2nc(-c3ccccn3)[nH]c2c1	-6.1	-82.2	-1.2	-56.3	-58.4	-47.9	/
Cc1ccc(S(=O)(=O)NC(=O)ON=Cc2ccc3c(c2)OCO3)cc1	0.7	/	/	/	/	/	/
